Read-outs that look alike come from different tables or passages of the source.
Columns and labels:
[1] = tested on: Japanese patients with advanced solid tumors; assay: Safety assessment; assay type: in vivo, human
Summary of the method: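 Patients took oral test compound daily (capsule or tablet, q.d. or b.i.d.) in 28-day cycles until progression, intolerable toxicity or withdrawal. AEs graded by CTCAE v4.0, alongside regular laboratory tests, physical examination, vital signs, weight and periodic ECG. Safety set: patients with at least one dose and at least one valid postbaseline safety assessment.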

[2] = tested on: Japanese patients with advanced solid tumors; assay type: in vivo, human; settings: for DLT event: one patient
Summary of the method: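 Open-label phase I at two Japanese centres; oral test compound given q.d. or b.i.d. as capsule or tablet in 28-day cycles, escalated by a 2-parameter Bayesian logistic regression model with overdose control. DLT: grade 3 or 4 AE or abnormal laboratory value (CTCAE v4.0), not attributed to disease, intercurrent illness or co-medication, within the first 28 days. MTD: highest dose not expected to cause DLT in >33% of patients.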

[3] = Plasma pharmacokinetics of capmatinib; assay type: in vivo, human; settings: for AUC / Cmax: 400 mg, 400 mg b.i.d., day 15; for AUC: Mean AUCtau; for Cmax: Mean Cmax
advanced solid tumors = assay: Tumor assessment by CT/MRI according to RECIST version 1.1; assay type: in vivo, human; settings: investigator assessed; eight of 44 patients
[4] = tested on: MET kinase versus other kinases (panel of 57 human kinases); settings: cited from earlier work
[5] = tested on: MET-dependent (amplified/autocrine) tumor models; settings: at tolerable doses; cited from earlier work
[6] = study CINC280X2103; ref data on file; cited from earlier work
MET = settings: read-out: IC50 (MET, biochemical); cited from earlier work
[7] = regardless of relationship, all patients, n = 44
[8] = regardless of study drug relationship, all patients
[9] = human, plasma, oral, capsule group
[10] = human, plasma, oral, tablet group

For `CNC(=O)c1ccc(-c2cnc3ncc(Cc4ccc5ncccc5c4)n3n2)cc1F` [capmatinib], the “Patients with one or more dose interruptions” value ([1]; 21 patients) was 47.7%, the “AE requiring dose adjustment and/or interruption” value ([1]; 26 of 44 patients) was 59.1% and the Overall tolerability ([1]; Japanese patients, overall) was “well tolerated”. The “Changes in vital signs and ECG intervals” value ([1]; all patients) was “no clinically meaningful changes or trends”, the “Colitis ulcerative, grade 3/4 suspected to be drug-related” value ([1]; all patients) was 1 n and the “Decreased appetite requiring dose adjustment and/or interruption” value ([1]; all patients) was 6.8%. The “Decreased appetite, suspected to be drug-related” value ([1]; all patients) was 29.5%, the “Depression, grade 3/4 suspected to be drug-related” value ([1]; all patients) was 1 n and the “Diarrhea, suspected to be drug-related” value ([1]; all patients) was 20.5%. For the same compound, the “Hypophosphatemia, grade 3/4 suspected to be drug-related” value ([1]; all patients) was 1 n, the “Increased ALT and AST, grade 3/4 suspected to be drug-related” value ([1]; all patients) was 1 n and the “Increased GGT, grade 3/4 suspected to be drug-related” value ([1]; all patients) was 1 n. The “Increased blood creatinine requiring dose adjustment and/or interruption” value ([1]; all patients) was 20.5%, the “Increased blood creatinine, suspected to be drug-related” value ([1]; all patients) was 45.5% and the “Lung infection, grade 3/4 suspected to be drug-related” value ([1]; all patients) was 1 n. For the same compound, the “Nausea requiring dose adjustment and/or interruption” value ([1]; all patients) was 13.6%, the “Nausea, suspected to be drug-related” value ([1]; all patients) was 31.8% and the “On-treatment deaths (within 28 days after discontinuation)” value ([1]; all patients) was “No on‐treatment deaths”. The “Patients experiencing one or more AE” value ([1]; all patients) was 95.5%, the “QTcB increase from baseline of more than 30 ms” value ([1]; all patients) was “three” and the “Treatment-emergent prolongation of QTcB of more than 450 ms” value ([1]; all patients) was “three”. For the same compound, the “Treatment-emergent prolongation of QTcB of more than 480 ms” value ([1]; all patients) was “one”, the “Vomiting requiring dose adjustment and/or interruption” value ([1]; all patients) was 6.8% and the “Vomiting, suspected to be drug-related” value ([1]; all patients) was 29.5%. The “AE leading to discontinuation” value ([1]; all patients, n = 44) was 4 (9.1) n (%), the “AE requiring dose interruption and/or reduction” value ([1]; all patients, n = 44) was 26 (59.1) n (%) and the “AE requiring dose interruption and/or reduction, Suspected to be drug-related” value ([1]; all patients, n = 44) was 17 (38.6) n (%). For the same compound, the “All deaths (incl. more than 28 days after discontinuation)” value ([1]; all patients, n = 44) was 1 (2.3) n (%), the “On-treatment deaths (up to 28 d after discontinuation)” value ([1]; all patients, n = 44) was 0 n (%) and the “Patients experiencing ≥1 AE, Suspected to be drug-related” value ([1]; all patients, n = 44) was 37 (84.1) n (%). For the same compound, the SAE ([1]; all patients, n = 44) was 7 (15.9) n (%), the “SAE, Suspected to be drug-related” value ([1]; all patients, n = 44) was 2 (4.5) n (%) and the “Total number of patients experiencing ≥1 AE” value ([1]; all patients, n = 44) was 42 (95.5) n (%). For the same compound, the “Discontinuation due to AE (all grades)” value ([1]; four of 44 patients) was 9.1%, the “AE suspected to be drug-related” value ([1]; mainly grade 1/2, 37 patients) was 84.1% and the “Patients with dose interrupted only once” value ([1]; nine patients) was 20.5%. For the same compound, the Tolerability ([1]; p.o. 400 mg b.i.d. in tablet formulation) was “well tolerated”, the “Anemia, All grades” value [1, 7] was 7 (15.9) n (%) and the “Anemia, Grade 3/4” value [1, 7] was 0 n (%). The “Any AE, All grades” value [1, 7] was 42 (95.5) n (%), the “Any AE, Grade 3/4” value [1, 7] was 15 (34.1) n (%) and the “Constipation, All grades” value [1, 7] was 7 (15.9) n (%). The “Constipation, Grade 3/4” value [1, 7] was 0 n (%), the “Decreased appetite, All grades” value [1, 7] was 18 (40.9) n (%) and the “Decreased appetite, grade 3/4” value [1, 7] was 3 (6.8) n (%). The “Diarrhea, All grades” value [1, 7] was 11 (25.0) n (%), the “Diarrhea, Grade 3/4” value [1, 7] was 0 n (%) and the “Edema peripheral, All grades” value [1, 7] was 9 (20.5) n (%). For the same compound, the “Edema peripheral, Grade 3/4” value [1, 7] was 1 (2.3) n (%), the “Fatigue, All grades” value [1, 7] was 7 (15.9) n (%) and the “Fatigue, Grade 3/4” value [1, 7] was 0 n (%). For the same compound, the “Hypoalbuminemia, All grades” value [1, 7] was 10 (22.7) n (%), the “Hypoalbuminemia, grade 3/4” value [1, 7] was 2 (4.5) n (%) and the “Increased blood creatinine, All grades” value [1, 7] was 23 (52.3) n (%). The “Increased blood creatinine, Grade 3/4” value [1, 7] was 0 n (%), the “Malaise, All grades” value [1, 7] was 8 (18.2) n (%) and the “Malaise, Grade 3/4” value [1, 7] was 0 n (%). For the same compound, the “Nausea, All grades” value [1, 7] was 21 (47.7) n (%), the “Nausea, Grade 3/4” value [1, 7] was 0 n (%) and the “Pyrexia, All grades” value [1, 7] was 8 (18.2) n (%). For the same compound, the “Pyrexia, Grade 3/4” value [1, 7] was 0 n (%), the “Vomiting, All grades” value [1, 7] was 17 (38.6) n (%) and the “Vomiting, Grade 3/4” value [1, 7] was 0 n (%). For the same compound, the “Grade 3/4 AE” value ([1]; regardless of study drug relationship, 15 patients) was 34.1%, the “Ascites, grade 3/4” value [1, 8] was 4.5% and the “Decreased appetite, all grades” value [1, 8] was 40.9%. The “Decreased appetite, grade 3/4” value [1, 8] was 6.8%, the “Diarrhea, all grades” value [1, 8] was 25.0% and the “Hypoalbuminemia, all grades” value [1, 8] was 22.7%. The “Hypoalbuminemia, grade 3/4” value [1, 8] was 4.5%, the “Hyponatremia, grade 3/4” value [1, 8] was 9.1% and the “Hypophosphatemia, grade 3/4” value [1, 8] was 4.5%. For the same compound, the “Increased GGT, grade 3/4” value [1, 8] was 4.5%, the “Increased blood creatinine, all grades” value [1, 8] was 52.3% and the “Nausea, all grades” value [1, 8] was 47.7%. For the same compound, the “Peripheral edema, all grades” value [1, 8] was 20.5%, the “Vomiting, all grades” value [1, 8] was 38.6% and the “Grade 3/4 AE suspected to be drug-related” value ([1]; seven patients) was 15.9%. For the same compound, the “Patients with one dose reduction” value ([1]; three patients) was 6.8%, the MTD ([2]; escalated up to 400 mg b.i.d. tablet and 600 mg b.i.d. capsule) was “not reached” and the DLT event ([2]; 400 mg b.i.d. tablet) was “grade 3 depression”. The DLT event ([2]; 600 mg b.i.d. capsule) was “grade 2 suicidal ideation”, the “Highest studied dose determined to be safe, tablet” value ([2]; tablet formulation, single agent) was 400 mg b.i.d and the “Patients permanently discontinued owing to DLT” value ([2]; two patients) was 5.1%. The “Median Tmax” value ([3]; day 15, tablet) was 1.0 h, the Tmax ([3]; human, plasma, oral) was 1 h and the AUC [3, 9] was 11000 ng·h/mL. For the same compound, the AUC [3, 10] was 31400 ng·h/mL, the Cmax [3, 9] was 1980 ng/mL and the Cmax [3, 10] was 7570 ng/mL. For the same compound, the Steady state achieved ([3]; pre-dose concentrations generally stable after day 15) was at most 15 days, the “Best overall response of SD” value (advanced solid tumors) was 18.2% and the “selectivity for MET kinase versus other kinases” value [4] was 10 000 fold. The “Effect on MET-dependent tumor models” value [5] was “causes regression”, the “Cmax geometric mean ratio (tablet vs capsule)” value [6] was 3.0 and the IC50 (MET) was 0.13 nM.
